≈ marks a conversion by molar mass, not a printed value.
Legend:
Aspergillus fumigatus [1] = assay: Antifungal activity against Aspergillus fumigatus NRRL 163 assessed as fungal growth inhibition by double dilution method; type: functional
Pichia kudriavzevii [2] = assay: Antifungal activity against Pichia kudriavzevii AR Bank # 397 assessed as fungal growth inhibition by double dilution method; type: functional
In short: (§1)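 Broth microdilution after CLSI M27-A3/M38-A2 with minor changes. Single colony grown overnight in YPD at 35 °C, 200 rpm. Compound final range 0.06-31.3 µg/mL; incubated 48 h at 35 °C.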

J774.A1 = assay: Cytotoxicity against J774A.1 cells assessed as reduction in cell viability at 31.3 microg/ml; type: toxicity, cell-based; conditions: mouse, dose 31.3 µg/ml
In short: (§2)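 Cells in DMEM with 10% FBS and 1% Pen/Strep, seeded at 10,000 cells/well and held overnight at 37 °C, 5% CO2. Compounds added at final 31.3-0.12 µg/mL (0.05% DMSO vehicle) for 24 h. Resazurin then added for 6 h; fluorescence read at ex 560/em 590. Triton X-100 1% as positive control; values normalized to vehicle. Run in quadruplicate.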

HEK293 = assay: Cytotoxicity against human HEK-293 cells assessed as reduction in cell viability at 31.3 microg/ml; type: toxicity, cell-based; conditions: dose 31.3 µg/ml; in short: as §2
Candida albicans [3] = assay: Antifungal activity against Candida albicans ATCC 64124 assessed as fungal growth inhibition by double dilution method; type: functional
In short: (§3)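 Broth microdilution after CLSI M27-A3/M38-A2 with minor modifications. A single colony was grown overnight in YPD at 35 °C with shaking at 200 rpm. Cells were mixed 1:1 with compound (final 0.06-31.3 µg/mL, from DMSO stocks) and incubated 48 h at 35 °C.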

Aspergillus fumigatus [4] = assay: Antifungal activity against Aspergillus fumigatus NRRL 5109 assessed as fungal growth inhibition by double dilution method; type: functional
Kodamaea ohmeri = assay: Antifungal activity against Kodamaea ohmeri AR Bank # 396 assessed as fungal growth inhibition by double dilution method; type: functional; in short: as §1
Nakaseomyces glabratus [5] = assay: Antifungal activity against Candida glabrata ATCC 22019 assessed as fungal growth inhibition by double dilution method; type: functional; in short: as §1
[Candida] auris [6] = Antifungal activity against Candida auris AR Bank # 383 assessed as fungal growth inhibition by double dilution method; type: functional; conditions: Candidozyma auris; in short: as §1
[Candida] auris [7] = Antifungal activity against Candida auris AR Bank # 382 assessed as fungal growth inhibition by double dilution method; type: functional; conditions: Candidozyma auris; in short: as §1
[Candida] auris [8] = Antifungal activity against Candida auris AR Bank # 387 assessed as fungal growth inhibition by double dilution method; type: functional; conditions: Candidozyma auris; in short: as §1
Candida albicans [9] = assay: Antifungal activity against Candida albicans ATCC 10231 assessed as fungal growth inhibition by double dilution method; type: functional; in short: as §1
[Candida] auris [10] = Antifungal activity against Candida auris AR Bank # 0390 assessed as fungal growth inhibition by double dilution method; type: functional; conditions: Candidozyma auris; in short: as §1
Aspergillus flavus = assay: Antifungal activity against Aspergillus flavus ATCC MYA-3631 assessed as fungal growth inhibition by double dilution method; type: functional
[Candida] auris [11] = Antifungal activity against Candida auris AR Bank # 0384 assessed as fungal growth inhibition by double dilution method; type: functional; conditions: Candidozyma auris; in short: as §1
Saccharomyces cerevisiae [12] = assay: Antifungal activity against Saccharomyces cerevisiae AR Bank # 399 assessed as fungal growth inhibition by double dilution method; type: functional; in short: as §1
Candida albicans [13] = assay: Antifungal activity against itraconazole/fluconazole susceptible Candida albicans ATCC MYA-2310 assessed as fungal growth inhibition by double dilution method; type: functional; in short: as §3
Nakaseomyces glabratus [14] = assay: Antifungal activity against Candida glabrata ATCC 2001 assessed as fungal growth inhibition by double dilution method; type: functional; in short: as §1
Candida albicans [15] = assay: Antifungal activity against itraconazole/fluconazole resistant Candida albicans ATCC 90819 assessed as fungal growth inhibition by double dilution method; type: functional; in short: as §3
Candida albicans [16] = assay: Antifungal activity against itraconazole/fluconazole susceptible Candida albicans ATCC MYA-2876 assessed as fungal growth inhibition by double dilution method; type: functional; in short: as §3
Candida albicans [17] = assay: Antifungal activity against itraconazole/fluconazole resistant Candida albicans ATCC MYA-1237 assessed as fungal growth inhibition by double dilution method; type: functional; in short: as §3
Candida duobushaemulonii [18] = assay: Antifungal activity against Candida duobushaemulonii AR Bank # 391 assessed as fungal growth inhibition by double dilution method; type: functional; conditions: Candidozyma duobushaemuli; in short: as §1
[Candida] haemuloni [19] = Antifungal activity against Candida haemulonii AR Bank # 395 assessed as fungal growth inhibition by double dilution method; type: functional; conditions: Candidozyma haemuli; in short: as §1
Candida albicans [20] = assay: Antifungal activity against itraconazole/fluconazole resistant Candida albicans ATCC MYA-1003 assessed as fungal growth inhibition by double dilution method; type: functional; in short: as §3
[Candida] haemuloni [21] = Antifungal activity against Candida haemulonii AR Bank # 393 assessed as fungal growth inhibition by double dilution method; type: functional; conditions: Candidozyma haemuli; in short: as §1
Aspergillus terreus = assay: Antifungal activity against Aspergillus terreus ATCC MYA-3633 assessed as fungal growth inhibition by double dilution method; type: functional
Saccharomyces cerevisiae [22] = assay: Antifungal activity against Saccharomyces cerevisiae AR Bank # 400 assessed as fungal growth inhibition by double dilution method; type: functional; in short: as §1
Candida duobushaemulonii [23] = assay: Antifungal activity against Candida duobushaemulonii AR Bank # 392 assessed as fungal growth inhibition by double dilution method; type: functional; conditions: Candidozyma duobushaemuli; in short: as §1
[Candida] auris [24] = Antifungal activity against Candida auris AR Bank # 388 assessed as fungal growth inhibition by double dilution method; type: functional; conditions: Candidozyma auris; in short: as §1
[Candida] auris [25] = Antifungal activity against Candida auris AR Bank # 385 assessed as fungal growth inhibition by double dilution method; type: functional; conditions: Candidozyma auris; in short: as §1
Aspergillus fumigatus [26] = assay: Antifungal activity against Aspergillus fumigatus NRRL 6113 assessed as fungal growth inhibition by double dilution method; type: functional
[Candida] auris [27] = Antifungal activity against Candida auris AR Bank # 390 assessed as fungal growth inhibition by double dilution method; type: functional; conditions: Candidozyma auris; in short: as §1
[Candida] auris [28] = Antifungal activity against Candida auris AR Bank # 384 assessed as fungal growth inhibition by double dilution method; type: functional; conditions: Candidozyma auris; in short: as §1
Aspergillus nidulans = assay: Antifungal activity against Aspergillus nidulans ATCC 38163 assessed as fungal growth inhibition by double dilution method; type: functional
Candida duobushaemulonii [29] = assay: Antifungal activity against Candida duobushaemulonii AR Bank # 394 assessed as fungal growth inhibition by double dilution method; type: functional; conditions: Candidozyma duobushaemuli; in short: as §1
[Candida] auris [30] = Antifungal activity against Candida auris AR Bank # 381 assessed as fungal growth inhibition by double dilution method; type: functional; conditions: Candidozyma auris; in short: as §1
[Candida] auris [31] = Antifungal activity against Candida auris AR Bank # 389 assessed as fungal growth inhibition by double dilution method; type: functional; conditions: Candidozyma auris; in short: as §1
[Candida] auris [32] = Antifungal activity against Candida auris AR Bank # 386 assessed as fungal growth inhibition by double dilution method; type: functional; conditions: Candidozyma auris; in short: as §1
HepG2 = assay: Cytotoxicity against human HepG2 cells assessed as reduction in cell viability upto 31.3 microg/ml; type: toxicity, cell-based; conditions: dose < 31.3 µg/ml; in short: as §2
Clavispora lusitaniae = assay: Antifungal activity against Clavispora lusitaniae AR Bank # 398 assessed as fungal growth inhibition by double dilution method; type: functional; in short: as §1
Cryptococcus neoformans = assay: Antifungal activity against Cryptococcus neoformans ATCC MYA-895 assessed as fungal growth inhibition by double dilution method; type: functional; in short: as §1
Pichia kudriavzevii [33] = assay: Antifungal activity against Pichia kudriavzevii ATCC 6258 assessed as fungal growth inhibition by double dilution method; type: functional; in short: as §1

With `COc1ccc(NNC(=O)c2cnccn2)cc1` the MIC (Aspergillus fumigatus [1]) was 31.3 µg/mL (≈ 128 µM), the MIC (Pichia kudriavzevii [2]) was 0.49 µg/mL (≈ 2.01 µM) and the Activity (J774.A1) was “Non-Toxic”. For the same compound, the Activity (HEK293) was “Non-Toxic”, the MIC (Candida albicans [3]) was 0.98 µg/mL (≈ 4.01 µM) and the MIC (Aspergillus fumigatus [4]) was 31.3 µg/mL (≈ 128 µM). For the same compound, the MIC (Kodamaea ohmeri) was 0.98 µg/mL (≈ 4.01 µM), the MIC (Nakaseomyces glabratus [5]) was 3.9 µg/mL (≈ 16 µM) and the MIC ([Candida] auris [6]) was 0.98 µg/mL (≈ 4.01 µM). The MIC ([Candida] auris [7]) was 0.98 µg/mL (≈ 4.01 µM), the MIC ([Candida] auris [8]) was 1.95 µg/mL (≈ 7.98 µM) and the MIC (Candida albicans [9]) was 0.49 µg/mL (≈ 2.01 µM). For the same compound, the MIC ([Candida] auris [10]) was 0.49 µg/mL (≈ 2.01 µM), the MIC (Aspergillus flavus) was over 31.3 µg/mL and the MIC ([Candida] auris [11]) was 0.49 µg/mL (≈ 2.01 µM). It also gave an MIC (Saccharomyces cerevisiae [12]) of 0.98 µg/mL (≈ 4.01 µM), an MIC (Candida albicans [13]) of 1.95 µg/mL (≈ 7.98 µM) and an MIC (Nakaseomyces glabratus [14]) of 0.98 µg/mL (≈ 4.01 µM). The MIC (Candida albicans [15]) was 0.98 µg/mL (≈ 4.01 µM), the MIC (Candida albicans [16]) was 1.95 µg/mL (≈ 7.98 µM) and the MIC (Candida albicans [17]) was 0.98 µg/mL (≈ 4.01 µM). It also gave an MIC (Candida duobushaemulonii [18]) of 0.49 µg/mL (≈ 2.01 µM), an MIC ([Candida] haemuloni [19]) of 0.49 µg/mL (≈ 2.01 µM) and an MIC (Candida albicans [20]) of 1.95 µg/mL (≈ 7.98 µM). It also gave an MIC ([Candida] haemuloni [21]) of 0.24 µg/mL (≈ 0.983 µM), an MIC (Aspergillus terreus) of over 31.3 µg/mL and an MIC (Saccharomyces cerevisiae [22]) of 0.98 µg/mL (≈ 4.01 µM). The MIC (Candida duobushaemulonii [23]) was 0.49 µg/mL (≈ 2.01 µM), the MIC ([Candida] auris [24]) was 0.98 µg/mL (≈ 4.01 µM) and the MIC ([Candida] auris [25]) was 0.98 µg/mL (≈ 4.01 µM). The MIC (Aspergillus fumigatus [26]) was 31.3 µg/mL (≈ 128 µM), the MIC ([Candida] auris [27]) was 0.98 µg/mL (≈ 4.01 µM) and the MIC ([Candida] auris [28]) was 0.98 µg/mL (≈ 4.01 µM). It also gave an MIC (Aspergillus nidulans) of 0.98 µg/mL (≈ 4.01 µM), an MIC (Candida duobushaemulonii [29]) of 0.49 µg/mL (≈ 2.01 µM) and an MIC ([Candida] auris [30]) of 1.95 µg/mL (≈ 7.98 µM). For the same compound, the MIC ([Candida] auris [31]) was 0.98 µg/mL (≈ 4.01 µM), the MIC ([Candida] auris [32]) was 0.49 µg/mL (≈ 2.01 µM) and the Activity (HepG2) was “Non-Toxic”. It also gave an MIC (Clavispora lusitaniae) of 0.98 µg/mL (≈ 4.01 µM), an MIC (Cryptococcus neoformans) of 0.98 µg/mL (≈ 4.01 µM) and an MIC (Pichia kudriavzevii [33]) of 0.98 µg/mL (≈ 4.01 µM).

Reference: ChEMBL document CHEMBL5329156, “Discovery and development of novel substituted monohydrazides as potent antifungal agents” (RSC Med Chem, 2023)
